Source: ChEMBL document CHEMBL1122897, “Tetracyclic pyridazines as potential psychopharmacological agents” (J Med Chem, 1985)
One block for each compound: values may come before it.

Assays:
Format in all cases: functional
Mus musculus [1] = test: Ability to inhibit the uptake of Serotonin into mouse cortical slices 1 hour after intraperitoneal injection ex vivo at a dose of >128
How it was run: (§1)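 Ex vivo: white mice (18–22 g), four per dose, given test drug intraperitoneally; 1 h later cerebral cortical plus striatal slices incubated 5 min with 0.2 nmol [3H]NE and 0.2 nmol [14C]-5-HT, pargyline, glucose in Krebs-Henseleit buffer pH 7.4 under O2/6.5% CO2. Dual-channel scintillation counting of dissolved slices; active uptake defined as cocaine (3 × 10^-4 M)-inhibitable.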

Mus musculus [2] = species: Mus musculus; test: In vitro activity for the ability to inhibit the uptake of Serotonin into mouse cortical slices; value ranges from 2.6-6.7
How it was run: (§2)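 Slices (60 mg cortical, 20 mg striatal) from untreated white mice (18–22 g) incubated with test compound, 0.2 nmol [3H]NE and 0.2 nmol [14C]-5-HT simultaneously, 0.48 μmol pargyline, 11 μmol glucose in 2.0 mL Krebs-Henseleit pH 7.4, 5 min under O2 with 6.5% CO2. 3H and 14C counted separately by liquid scintillation; active uptake = portion blocked by 3 × 10^-4 M cocaine.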

Mus musculus [3] = species: Mus musculus; test: In vitro activity for the ability to inhibit the uptake of Norepinephrine into mouse cortical slices; value ranges from 2.2-5.5; how it was run: as §2
Mus musculus [4] = test: Ability to inhibit the uptake of Norepinephrine into mouse cortical slices 1 hour after intraperitoneal injection ex vivo at a dose of >128; how it was run: as §1
Mus musculus [5] = species: Mus musculus; test: In vitro activity for the ability to inhibit the uptake of Norepinephrine into mouse cortical slices; value ranges from 1.1-4.4; how it was run: as §2
Mus musculus [6] = test: Ability to inhibit the uptake of Norepinephrine into mouse cortical slices 1 hour after intraperitoneal injection ex vivo; value ranges from […]; conditions: ip; how it was run: as §1
Mus musculus [7] = test: Ability to inhibit the uptake of Serotonin into mouse cortical slices 1 hour after intraperitoneal injection ex vivo value ranges from 27-224; conditions: ip; how it was run: as §1
Mus musculus [8] = species: Mus musculus; test: In vitro activity for the ability to inhibit the uptake of Serotonin into mouse cortical slices; value ranges from 0.8-3.0; how it was run: as §2
Mus musculus [9] = species: Mus musculus; test: In vitro activity for the ability to inhibit the uptake of Norepinephrine into mouse cortical slices; value ranges from 2.3-7.0; how it was run: as §2
Mus musculus [10] = test: Ability to inhibit the uptake of Norepinephrine into mouse cortical slices 1 hour after intraperitoneal injection ex vivo at a dose of >117; how it was run: as §1
Mus musculus [11] = test: Ability to inhibit the uptake of Serotonin into mouse cortical slices 1 hour after intraperitoneal injection ex vivo at a dose of >117; how it was run: as §1
Mus musculus [12] = species: Mus musculus; test: In vitro activity for the ability to inhibit the uptake of Serotonin into mouse cortical slices; value ranges from […]; how it was run: as §2
Mus musculus [13] = test: Ability to inhibit the uptake of Serotonin into mouse cortical slices 1 hour after intraperitoneal injection ex vivo; conditions: ip; how it was run: as §1
Mus musculus [14] = species: Mus musculus; test: (§3) In vitro activity for the ability to inhibit the uptake of Serotonin into mouse cortical slices.; how it was run: as §2
Mus musculus [15] = test: Ability to inhibit the uptake of Norepinephrine into mouse cortical slices 1 hour after intraperitoneal injection ex vivo; conditions: ip
Mus musculus [16] = species: Mus musculus; test: (§4) In vitro activity for the ability to inhibit the uptake of Norepinephrine into mouse cortical slices.; how it was run: as §2
Mus musculus [17] = test: Ability to inhibit the uptake of Norepinephrine into mouse cortical slices 1 hour after intraperitoneal injection ex vivo; value ranges from 11-23; conditions: ip; how it was run: as §1
Mus musculus [18] = species: Mus musculus; test: In vitro activity for the ability to inhibit the uptake of Serotonin into mouse cortical slices; value ranges from 2.0-6.4; how it was run: as §2
Mus musculus [19] = species: Mus musculus; test: In vitro activity for the ability to inhibit the uptake of Norepinephrine into mouse cortical slices; value ranges from 0.2-1.0; how it was run: as §2
Mus musculus [20] = test: Ability to inhibit the uptake of Norepinephrine into mouse cortical slices 1 hour after intraperitoneal injection ex vivo at a dose of 102; how it was run: as §1
Mus musculus [21] = species: Mus musculus; test: In vitro activity for the ability to inhibit the uptake of Serotonin into mouse cortical slices; value ranges from 0.3-1.0; how it was run: as §2
Mus musculus [22] = test: Ability to inhibit the uptake of Serotonin into mouse cortical slices 1 hour after intraperitoneal injection ex vivo at concentration of 102 uM/Kg; how it was run: as §1
Mus musculus [23] = species: Mus musculus; test: In vitro activity for the ability to inhibit the uptake of Norepinephrine into mouse cortical slices at a dose of >25; how it was run: as §2
Mus musculus [24] = species: Mus musculus; test: In vitro activity for the ability to inhibit the uptake of Serotonin into mouse cortical slices at a dose of 27; how it was run: as §2
Mus musculus [25] = test: Ability to inhibit the uptake of Norepinephrine into mouse cortical slices 1 hour after intraperitoneal injection ex vivo at a dose of >106; how it was run: as §1
Mus musculus [26] = test: Ability to inhibit the uptake of Serotonin into mouse cortical slices 1 hour after intraperitoneal injection ex vivo at a dose > 106; how it was run: as §1
Mus musculus [27] = species: Mus musculus; test: In vitro activity for the ability to inhibit the uptake of Norepinephrine into mouse cortical slices Value ranges from […]; how it was run: as §2
Mus musculus [28] = species: Mus musculus; test: as §3; conditions: read-out: ED50 (the source's name)
How it was run: (§5)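 Slices from untreated white mice (18–22 g), four animals per dose: 60 mg cortical plus 20 mg striatal, with test compound in the bath. Simultaneous uptake of [3H]NE and [14C]-5-HT (0.2 nmol each), with 0.48 μmol pargyline and 11 μmol glucose in 2.0 mL Krebs-Henseleit buffer, pH 7.4. Incubation 5 min under O2/6.5% CO2. Separate 3H and 14C channels; active uptake is the portion inhibited by 3 × 10^-4 M cocaine.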

Mus musculus [29] = species: Mus musculus; test: as §4; conditions: read-out: ED50 (the source's name); how it was run: as §5

EC50 (Mus musculus [2]): 4.2 µM
EC50 (Mus musculus [3]): 3.5 µM
Compound: CN(C)CCc1nnc2ccccc2c1-c1cccc(Cl)c1
Inhibition (Mus musculus [1]): 42%
Inhibition (Mus musculus [4]): 49%

EC50 (Mus musculus [5]): 2200 nM
EC50 (Mus musculus [8]): 1600 nM
Compound: CN(C)CC/C=C1\c2ccccc2CCc2cccc(N)c21
ED50 (Mus musculus [6]): 15 µmol/kg
ED50 (Mus musculus [7]): 55 µmol/kg

EC50 (Mus musculus [9]): 3.8 µM
EC50 (Mus musculus [12]): 7.3 µM
Compound: CN(C)CCc1nnc2cccc3c2c1-c1cc(Cl)ccc1S3
Inhibition (Mus musculus [10]): 27%
Inhibition (Mus musculus [11]): 16%

EC50 (Mus musculus [14]): 0.3 µM
EC50 (Mus musculus [16]): 1300 nM
Compound: CN(C)CCCN1c2ccccc2CCc2ccccc21 [IMIPRAMINE]
ED50 (Mus musculus [13]): 126 µmol/kg
ED50 (Mus musculus [15]): 63 µmol/kg

EC50 (Mus musculus [18]): 3.5 µM
EC50 (Mus musculus [19]): 700 nM
Compound: CN(C)CC/C=C1\c2cc(Cl)ccc2Sc2cccc(N)c21
ED50 (Mus musculus [17]): 16 µmol/kg
ED50 (Mus musculus [13]): > 99 µmol/kg

EC50 (Mus musculus [14]): 12 µM
EC50 (Mus musculus [16]): 70 nM
Compound: CNCCCN1c2ccccc2CCc2ccccc21 [DESIPRAMINE]
ED50 (Mus musculus [13]): > 132 µmol/kg

EC50 (Mus musculus [21]): 500 nM
Compound: CN(C)CC/C=C(\c1cccc(Cl)c1)c1ccccc1N
Inhibition (Mus musculus [20]): 33%
Inhibition (Mus musculus [22]): 55%
Inhibition (Mus musculus [23]): 37%

EC50 (Mus musculus [27]): 6.6 µM
Compound: CN(C)CCc1nnc2cccc3c2c1-c1ccccc1CC3
Inhibition (Mus musculus [24]): 46%
Inhibition (Mus musculus [25]): 13%
Inhibition (Mus musculus [26]): 11%

Compound: CN(C)CCC=C1c2ccccc2CCc2ccccc21 [AMITRIPTYLINE]
EC50 (Mus musculus [28]): 2900 nM
ED50 (Mus musculus [13]): > 144 µmol/kg
ED50 (Mus musculus [15]): 144 µmol/kg
EC50 (Mus musculus [29]): 5.4 µM
